Results reported in ChEMBL document CHEMBL1153506, “Design, synthesis, and discovery of novel non-peptide inhibitor of Caspase-3 using ligand based and structure based virtual screening approach” (Bioorg Med Chem, 2009).
pIC50: −log10 of the molar value. The source made the active and inactive calls. The calls are words filed in the database; no cut-off is given here.

Legend:
Caspase-3 (Homo sapiens) [1] = molecular target: T1, Caspase-3 (Homo sapiens) (UniProt P42574); assay: Inhibition of caspase 3 in human SK-N-SH cells assessed as accumulation of fluorogenic 7-amino-4-methyl coumarin at 5 mM by fluorometric assay; format: cell-based
T1 sequence (whole entry): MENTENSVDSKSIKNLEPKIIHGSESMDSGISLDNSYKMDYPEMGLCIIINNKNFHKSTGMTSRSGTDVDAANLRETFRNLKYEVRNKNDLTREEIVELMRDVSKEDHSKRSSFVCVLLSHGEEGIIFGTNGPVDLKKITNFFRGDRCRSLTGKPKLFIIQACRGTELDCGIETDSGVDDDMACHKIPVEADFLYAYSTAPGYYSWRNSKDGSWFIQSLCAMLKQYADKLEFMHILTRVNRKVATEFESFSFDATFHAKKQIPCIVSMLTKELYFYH
Procedure, shortened: (§1)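 Kit-based caspase-3 cleavage assay, using doxorubicin-induced apoptotic SK-N-SH cell extracts as the caspase source. The inhibitor was dissolved in DMSO and serially diluted to working concentrations, and a standard inhibitor served as control. Fluorescence was recorded across 420–460 nm, and decreases in intensity were expressed relative to apoptotic control extracts.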

Caspase-7 (Homo sapiens) = molecular target: T2, Caspase-7 (Homo sapiens) (UniProt P55210); assay: Inhibition of caspase 7 in human SK-N-SH cells assessed as accumulation of fluorogenic 7-amino-4-methyl coumarin by fluorometric assay; format: cell-based
T2 sequence (whole entry): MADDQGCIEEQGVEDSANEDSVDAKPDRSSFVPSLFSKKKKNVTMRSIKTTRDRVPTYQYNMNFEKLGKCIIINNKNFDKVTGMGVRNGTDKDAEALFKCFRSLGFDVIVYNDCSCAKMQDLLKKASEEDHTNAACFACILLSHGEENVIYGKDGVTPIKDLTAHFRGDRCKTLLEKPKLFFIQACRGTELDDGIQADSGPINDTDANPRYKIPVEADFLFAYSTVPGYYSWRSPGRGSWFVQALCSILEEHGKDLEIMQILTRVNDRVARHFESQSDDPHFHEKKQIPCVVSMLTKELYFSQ

Caspase-3 (Homo sapiens) [2] = molecular target: T1, Caspase-3 (Homo sapiens); assay: Inhibition of caspase 3 in human SK-N-SH cells assessed as accumulation of fluorogenic 7-amino-4-methyl coumarin at 100 uM by fluorometric assay; format: cell-based; procedure, shortened: as §1
Caspase-3 (Homo sapiens) [3] = molecular target: T1, Caspase-3 (Homo sapiens); assay: Inhibition of caspase 3 in human SK-N-SH cells assessed as decrease in fluorescence intensity-associated with accumulation of fluorogenic 7-amino-4-methyl coumarin at 5 mM by fluorometric assay relative to control; format: cell-based; parameters: scale not given: the % may be the effect or the level left; procedure, shortened: as §1
SK-N-SH [4] = assay: Induction of apoptosis in human SK-N-SH cells assessed as caspase 3 activity at 5 uM by fluorescence assay; format: functional, cell-based
Procedure, shortened: (§2)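 Human SK-N-SH neuroblastoma cells exposed to the test agent at 0.5–5 µM. Apoptosis was read as caspase-3 activity by fluorescence intensity, scanned around 420–430 nm. Values are slopes averaged from 5 experiments, each run in duplicate.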

SK-N-SH [5] = assay: Inhibition of apoptosis in human SK-N-SH cells assessed as maximum fluorescence intensity at 440 nm treated at 0.5 uM by fluorescence assay; format: functional, cell-based; procedure, shortened: as §1
Caspase-3 (Homo sapiens) [6] = molecular target: T1, Caspase-3 (Homo sapiens); assay: Inhibition of caspase 3 in human SK-N-SH cells assessed as accumulation of fluorogenic 7-amino-4-methyl coumarin at 0.5 uM by fluorometric assay; format: cell-based; procedure, shortened: as §1
Caspase-3 (Homo sapiens) [7] = molecular target: T1, Caspase-3 (Homo sapiens); assay: Inhibition of caspase 3 in human SK-N-SH cells assessed as accumulation of fluorogenic 7-amino-4-methyl coumarin at 1 mM by fluorometric assay; format: cell-based; procedure, shortened: as §1
Caspase-3 (Homo sapiens) [8] = molecular target: T1, Caspase-3 (Homo sapiens); assay: Inhibition of caspase 3 in human SK-N-SH cells assessed as accumulation of fluorogenic 7-amino-4-methyl coumarin at 10 uM by fluorometric assay; format: cell-based; procedure, shortened: as §1
Caspase-3 (Homo sapiens) [9] = molecular target: T1, Caspase-3 (Homo sapiens); assay: Inhibition of caspase 3 in human SK-N-SH cells assessed as accumulation of fluorogenic 7-amino-4-methyl coumarin at 50 uM by fluorometric assay; format: cell-based; procedure, shortened: as §1
Caspase-3 = molecular target: T3, Caspase-3 (Homo sapiens, UniProt P42574); assay: Inhibition of caspase 3 in human SK-N-SH cells assessed as accumulation of fluorogenic 7-amino-4-methyl coumarin by fluorometric assay; format: cell-based
T3 sequence (P42574 whole entry): T1 sequence (whole entry)

SK-N-SH [10] = assay: Induction of apoptosis in human SK-N-SH cells assessed as caspase 3 activity at 1 uM by fluorescence assay; format: functional, cell-based; procedure, shortened: as §2
SK-N-SH [11] = assay: Induction of apoptosis in human SK-N-SH cells at 0.5 to 5 uM by fluorescence assay; format: functional, cell-based; procedure, shortened: as §2

Activity (Caspase-3 (Homo sapiens) [1])	Activity (Caspase-7 (Homo sapiens))	Activity (Caspase-3 (Homo sapiens) [2])	Activity (Caspase-3 (Homo sapiens) [3])	Activity (Caspase-3 (Homo sapiens) [6])	Activity (Caspase-3 (Homo sapiens) [7])	Activity (Caspase-3 (Homo sapiens) [8])	Activity (Caspase-3 (Homo sapiens) [9])	pIC50 (Caspase-3)	SMILES	Activity (SK-N-SH [4])	Activity (SK-N-SH [5])	Activity (SK-N-SH [10])	Activity (SK-N-SH [11])
Active	inactive	inactive	50%	Active	Active	inactive	inactive	–	O=C(NCCCN1CCN(Cc2c(F)cccc2Cl)CC1)c1ccc(Cl)c(Cl)c1	inactive	Active	–	–
–	–	–	–	–	–	–	–	7.51	O=C1Nc2ccc(S(=O)(=O)N3CCCC3CNc3ccccc3)cc2C1=O (centres undefined)	–	–	–	–
–	–	–	–	–	–	–	–	–	COc1cccc2c1C(=O)c1c(O)c3c(c(O)c1C2=O)C[C@@](O)(C(=O)CO)C[C@@H]3O[C@H]1C[C@H](N)[C@H](O)[C@H](C)O1	Active	–	Active	Active
